Measurements collected from several papers.
Compare with care: the assays were run in different laboratories.
Cell line: HCT-116
Read-out: cell growth or viability

Compound	test	setting	IC50
COc1ccc(N(Cc2csc(-c3ccc(Br)cc3)n2)C(=O)CCCCCC(=O)NO)cc1	MTT	72 h	2.21 µM
COc1ccc(CNC(=O)Cn2cc(COc3ncnc4[nH]cnc34)nn2)cc1	MTT	–	> 100 µM
FC(F)(F)c1cc(OCc2cc(-c3ccc(Cl)cc3Cl)no2)c2ccccc2n1	MTS	72 h	> 100 µM
O=[N+]([O-])c1cc(I)c(O)c(C=NNc2ccc(C(F)(F)F)cc2)c1	MTT	24 h	9.43 µM
COc1ccc(N(Cc2csc(-c3ccccc3)n2)C(=O)CCCCCC(=O)NO)cc1	MTT	72 h	1.12 µM
CCC(C(=O)N1C(=O)C(=Nc2ccc(Cl)cc2Br)c2ccccc21)c1ccccc1 (stereo not shown)	MTT	48 h	30.9 µM
COc1cccc(N=C2SCC(=O)N2c2nnc(-c3ccc(C(F)(F)F)cc3N=C3SCC(=O)N3c3cccc(OC)c3)s2)c1	MTT	–	71.4 µM
C=CCN1C(=O)C(=Nc2cccc(C)c2)c2ccccc21	MTT	48 h	> 100 µM
Fc1ccc2c(-c3nnc(Cc4ccccc4)s3)nn(Cc3ccc(Cl)cc3Cl)c2c1	–	48 h	85.1 µM
Cc1cc(NS(=O)(=O)c2ccc(NC(=O)/C(C#N)=C/c3ccc(N4CCCCC4)cc3)cc2)no1	MTT	48 h	14.5 µM
FC(F)(F)c1cc(OCc2cc(-c3ccccc3)no2)c2ccccc2n1	MTS	72 h	> 100 µM
COc1ccc(NC(=S)N/N=C/c2cccc3cc4ccccc4nc23)cc1	MTT	48 h	> 50 µM
COc1cccc2c1C(=O)c1c(O)c3c(c(O)c1C2=O)C[C@@](O)(C(=O)CO)C[C@@H]3O[C@H]1C[C@H](N)[C@H](O)[C@H](C)O1	LDH	48 h	8.12 µM
Cc1cc(NS(=O)(=O)c2ccc(NC(=O)/C(C#N)=C/c3cccnc3)cc2)no1	MTT	48 h	> 200 µM
FC(F)(F)c1ccc(-c2cc(CNc3cccc4cccnc34)on2)cc1	MTS	72 h	> 100 µM
O=C1CS/C(=N\c2cc(C(F)(F)F)ccc2-c2nnc(N3C(=O)CS/C3=N\c3ccc(Cl)cc3)s2)N1c1ccc(Cl)cc1	MTT	–	46.2 µM
Cc1cc2c(C(=O)O)cccc2n1-c1nc2c(c(NCc3ccccc3)n1)CCCN2	ATP luminescence	72 h	0.4 µM
O=C1/C(=C/c2ccc([N+](=O)[O-])cc2[N+](=O)[O-])NC(=S)N1c1ccccc1	MTT	–	98.5 µg/mL
O=C(C=Cc1cccs1)c1ccc(OCCOc2ccc(C(=O)C=Cc3cccs3)cc2)cc1	MTT	48 h	18.1 µM
O=C1Nc2ccccc2C1=Nc1cccc(Cl)c1	MTT	48 h	> 100 µM
FC(F)(F)c1ccc(-c2noc(-c3nn(Cc4ccc(Cl)cc4Cl)c4ccccc34)n2)cc1	–	48 h	137 µM
O=C1CSC(=Nc2cc(C(F)(F)F)ccc2-c2nnc(N3C(=O)CSC3=Nc3ccc([N+](=O)[O-])cc3)s2)N1c1ccc([N+](=O)[O-])cc1	MTT	–	74.4 µM
Cc1cc2c(C(N)=O)cccc2n1-c1nc2c(c(NCc3ccccc3O)n1)CCCN2	ATP luminescence	72 h	5 µM
O=C(CSc1nc2ccccc2s1)N/N=C/c1ccc(OCC(=O)Nc2cccc([N+](=O)[O-])c2)cc1	MTS	72 h	13.3 µM
CC(=O)OC[C@H]1O[C@@H](n2cc(Cn3c(C(C)=O)nc4ccccc43)nn2)[C@H](OC(C)=O)[C@@H](OC(C)=O)[C@H]1OC(C)=O	LDH	48 h	6.49 µM
O=[N+]([O-])c1ccc(O)c(C=NNc2ccc(Br)cc2)c1	MTT	24 h	7.23 µM
COc1cccc2c1C(=O)c1c(O)c3c(c(O)c1C2=O)C[C@@](O)(C(=O)CO)C[C@@H]3O[C@H]1C[C@H](N)[C@H](O)[C@H](C)O1	–	96 h	0.00382 µM
O=C(C=Cc1ccc(OCCOc2ccc(C=CC(=O)c3cccs3)cc2)cc1)c1cccs1	MTT	48 h	17.1 µM

Compound	test	setting	IC50
CC(=O)O[C@@H]1[C@@H](OC(C)=O)[C@H](OC(C)=O)CO[C@H]1n1cc(Cn2c(C(=O)/C=C/c3ccc(F)cc3)nc3ccccc32)nn1	LDH	48 h	9.97 µM
c1ccc2c(c1)ncn2Cn1cncn1	MTT	24 h	102 µM
Cc1c2c(nn1C)CSCc1cc(n(C)n1)CSc1cc(c3ccccc3c1)OCCCc1c(C(=O)O)n(C)c3c-2c(Cl)ccc13	CCK-8	–	25 µM
Cc1cc(Cn2ccnc2)nn1C	MTT	24 h	241 µM
Fc1ccc2c(-c3nnc(Cc4ccccc4)s3)nn(Cc3ccccc3)c2c1	–	48 h	73.9 µM
Cc1ccc(CN2C(=O)C(=Nc3cccc(C)c3)c3ccccc32)cc1	MTT	48 h	0.39 µM
CC(C)c1ccc(/C=C2\N=C(SCc3ccccc3)N(c3ccccc3)C2=O)cc1	MTT	–	72.9 µg/mL
CNC(=S)N/N=C/c1cccc2cc3ccccc3nc12	MTT	48 h	21.8 µM
O=C1C(=Nc2cccc(Cl)c2)c2ccccc2N1Cc1ccc([N+](=O)[O-])cc1	MTT	48 h	0.84 µM
O=c1cc(OCc2cc(-c3ccc(C(F)(F)F)cc3)no2)c2ccccc2o1	MTS	72 h	> 100 µM
COc1cccc2c1C(=O)c1c(O)c3c(c(O)c1C2=O)C[C@@](O)(C(=O)CO)C[C@@H]3O[C@H]1C[C@H](N)[C@H](O)[C@H](C)O1	MTT	72 h	0.2 µM
COc1cccc2c1C(=O)c1c(O)c3c(c(O)c1C2=O)C[C@@](O)(C(=O)CO)C[C@@H]3O[C@H]1C[C@H](N)[C@H](O)[C@H](C)O1	ATP luminescence	72 h	0.98 µM
Cc1cc2c(C(N)=O)cncc2n1-c1nc2c(c(NCc3ccccc3)n1)CCCN2	ATP luminescence	72 h	1.2 µM
CC(C)c1cccc(C(C)C)c1N=C1C(=O)Nc2ccccc21	MTT	48 h	4.65 µM
O=C1CS/C(=N\c2cc(C(F)(F)F)ccc2-c2nnc(N3C(=O)CS/C3=N\c3ccc(F)cc3)s2)N1c1ccc(F)cc1	MTT	–	21.2 µM
Clc1ccc(Cn2nc(-c3ncc(-c4ccccc4)s3)c3ccccc32)c(Cl)c1	–	48 h	404 µM
COc1cccc2c1C(=O)c1c(O)c3c(c(O)c1C2=O)C[C@@](O)(C(=O)CO)C[C@@H]3O[C@H]1C[C@H](N)[C@H](O)[C@H](C)O1	MTT	–	41.2 µM
COC(=O)c1ccc2c(c1)NC(=O)/C2=C(\Nc1ccc(N(C)C(=O)CN2CCN(C)CC2)cc1)c1ccccc1	MTT	24 h	1.88 µM
CC1(P2(=O)CCCCC2)CCCCC1	MTT	72 h	69.3 µM
COc1cc(N=C2C(=O)Nc3ccccc32)cc(OC)c1	MTT	48 h	24.4 µM
O=C(CSc1nc2ccccc2s1)N/N=C/c1ccc(OCC(=O)Nc2ccc([N+](=O)[O-])cc2)cc1	MTS	72 h	52.9 µM
Cc1cccc(N=C2C(=O)N(Cc3ccc(Br)cc3)c3ccccc32)c1	MTT	48 h	8.21 µM
N#Cc1ccc(-c2cc(COc3cc(=O)oc4ccccc34)on2)cc1	MTS	72 h	> 100 µM
Cc1cc2c(C(N)=O)cccc2n1-c1nc2c(c(NCc3cccnc3)n1)CCCN2	ATP luminescence	72 h	1 µM
O=[N+]([O-])c1cc(I)c(O)c(C=NNc2ccccc2)c1	MTT	24 h	6.34 µM
O=C(O)c1nn(Cc2ccc(Cl)cc2Cl)c2ccccc12	–	48 h	247 µM
c1ccc(-c2cc(CNc3cccc4cccnc34)on2)nc1	MTS	72 h	> 100 µM
